Usually IC50 stands for the concentration at which inhibition is half-maximal. Low values mean greater potency, high ones weaker potency.

Assay [1] is described as follows: Growth inhibition of apoptosis-resistant human OE21 cells after 72 hrs by MTT assay. The settings on record: OE21, 72 h. Format: functional, cell-based. A digest of the protocol: (§1)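 Cells seeded at 10 000 to 40 000 cells/mL, depending on line, and plated 24 h before treatment. Cultured 72 h with or without (control) compound. Viable cells measured by MTT reduction to formazan, absorbance at 570 nm (reference 630 nm). IC50 reported as mean ± SEM. Media carried 4 mM glutamine, gentamicin and penicillin-streptomycin. B16F10 grown in RPMI with 10% heat-inactivated FCS.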

Assay [2] in a line: Growth inhibition of apoptosis-resistant human U373 cells after 72 hrs by MTT assay. Format: functional, cell-based, U-373MG ATCC. Particulars: U373 MG. A digest of the protocol: as §1
For assay [3], the system named is SK-MEL-28. The experiment in a line: Growth inhibition of apoptosis-resistant human SK-MEL-28 cells after 72 hrs by MTT assay. It counts as functional, cell-based. The settings on record: SK-MEL-28, 72 h. The procedure, abridged:
as §1

The test system of assay [4] is B16-F10. Nature of the assay: Growth inhibition of apoptosis-sensitive mouse B16F10 cells after 72 hrs by MTT assay. Format: functional, cell-based. The settings on record: B16-F10, 72 h. The procedure, abridged:
as §1
(Tetrazolium dyes change colour on reduction, which living cells bring about.)

Assay [5] has as its system A549. The experiment in a line: Growth inhibition of apoptosis-resistant human A549 cells after 72 hrs by MTT assay. Format: functional, cell-based. Particulars: A549, 72 h. The procedure, abridged:
as §1

Assay [6] deals with Hs 683. Nature of the assay: Growth inhibition of apoptosis-sensitive human Hs 683 cells after 72 hrs by MTT assay. It counts as functional, cell-based. The settings on record: Hs 683, 72 h. The procedure, abridged: as §1
For assay [7], the system named is B16-F10. The experiment in a line: Cytostatic effect against apoptosis-sensitive mouse B16F10 cells assessed as impairment of cell population development at 20 uM by quantitative video microscopy.
The test system of assay [8] is B16-F10. The experiment in a line: Cytostatic effect against apoptosis-sensitive mouse B16F10 cells assessed as impairment of cell population development at 20 uM by quantitative video microscopy. It counts as functional, cell-based. The procedure, abridged:
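Computer-assisted phase-contrast microscopy (quantitative videomicroscopy) of B16F10 cells in RPMI with 10% heat-inactivated FCS, monitored 72 h without (control) or with compound. Time-lapse image sequences built into movies. Growth level taken as ratio of cell counts in first versus last frames. Cells counted in 1 mm2 fields at G×20, triplicate conditions, five fields each (15 fields per condition), mean ± SEM.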

Each structure is given as a SMILES string. Calls of active or inactive are those of the source. The rule behind the calls is not given here.

With `C/C=C/C=C/C(=O)[C@@H]1[C@@H]([C@]2(C)OC(=O)C(C)=C2O)C2\C(=C(O)/C=C/C=C/C)C(=O)[C@]1(C)C(=O)[C@@]2(C)O` [BISLONGIQUINOLIDE], the IC50 in assay [1] worked out at 9 µM; in assay [2], 4 µM; in assay [3] it was 8 µM; in assay [4], 3 µM; in assay [5] it was 11 µM; in assay [6], 22 µM.

`C/C=C/C=C/C(=O)C1=C(O)[C@@]2(C)C3C(C(=O)CC/C=C/C)=C(O)[C@@]4(C)C1[C@]1(C)O[C@@]4(O)[C@@]3(C)O[C@@]12O` [DIHYDROTRICHODIMEROL]: the half-inhibitory concentration (IC50) is 28 µM in assay [1]; 25 µM in assay [2]; 33 µM in assay [3]; 3 µM in assay [4]; 33 µM in assay [5]; 34 µM in assay [6]. The inhibition entry in assay [7] is “Active”.

On to `O[C@H]1[C@H]2c3cc4c(cc3CN3CCC(=C[C@@H]1O)[C@H]23)OCO4` [LYCORINE], for which the half-inhibitory concentration (IC50) in assay [1], in assay [2], in assay [3], in assay [4], in assay [5] and in assay [6] was 2 µM each time. Moreover, the inhibition result in assay [8] was “Active”.

On to `O=C1N[C@@H]2C(=C[C@H](O)[C@@H](O)[C@H]2O)c2cc3c(c(O)c21)OCO3` [NARCICLASINE], for which the half-inhibitory concentration (IC50) in assay [1], in assay [2], in assay [3], in assay [4], in assay [5] and in assay [6] was 0.05 µM in each case.

Regarding `C[C@@H]1[C@@]2(C)CC[C@@H]3[C@H]2CC[C@@]1(C)O[C@@]3(C)O` [SEIRICARDINE B], the concentration for half-maximal inhibition (IC50) in assay [1], in assay [2], in assay [3], in assay [4], in assay [5] and in assay [6] was above 100 µM throughout.

For the compound `C[C@@H]1[C@@]2(C)CC[C@@H]3[C@H]2CC[C@@]1(C)O[C@]3(C)O` [SEIRICARDINE C], the half-inhibitory concentration (IC50) in assay [1], in assay [2], in assay [3], in assay [4], in assay [5] and in assay [6] was above 100 µM throughout.

The values above are taken from ChEMBL document CHEMBL1157774, “Investigations of fungal secondary metabolites with potential anticancer activity” (J Nat Prod, 2010).
